ChEMBL document CHEMBL4680220, “Synthesis and biological evaluation of acridine-based histone deacetylase inhibitors as multitarget agents against Alzheimer's disease” (Eur J Med Chem, 2020)

How the values were obtained:
[1] = molecular target: T1, Amyloid-beta precursor protein (Homo sapiens, UniProt P05067); assay: Disaggregation of self-induced amyloid beta (1 to 42) (unknown origin) preformed fibrils at 10 uM measured after 24 hrs by thioflavin-T fluorescence assay relative to control
Outline: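 Aβ1-42 (10 µM) with 10 µM ThT and 1 mM EDTA in 50 mM phosphate buffer (150 mM NaCl, pH 7.4) pre-aggregated 24 h at 37 °C, 700 rpm; fluorescence read (ex 440/em 486 nm). Compound then added and incubated a further 24 h at 37 °C before re-reading. Disaggregation = (first − second reading)/first reading. Triplicate.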

Histone deacetylase 7 = molecular target: T2, Histone deacetylase 7 (Homo sapiens, UniProt Q8WUI4); assay: Inhibition of recombinant human N-terminal GST-tagged HDAC7 (518 to end residues) expressed in baculovirus infected Sf9 cells using fluorogenic HDAC 2A substrate preincubated for 5 mins followed by substrate addition and measured after 30 mins by fluorescence assay
T2 sequence (Q8WUI4 whole entry): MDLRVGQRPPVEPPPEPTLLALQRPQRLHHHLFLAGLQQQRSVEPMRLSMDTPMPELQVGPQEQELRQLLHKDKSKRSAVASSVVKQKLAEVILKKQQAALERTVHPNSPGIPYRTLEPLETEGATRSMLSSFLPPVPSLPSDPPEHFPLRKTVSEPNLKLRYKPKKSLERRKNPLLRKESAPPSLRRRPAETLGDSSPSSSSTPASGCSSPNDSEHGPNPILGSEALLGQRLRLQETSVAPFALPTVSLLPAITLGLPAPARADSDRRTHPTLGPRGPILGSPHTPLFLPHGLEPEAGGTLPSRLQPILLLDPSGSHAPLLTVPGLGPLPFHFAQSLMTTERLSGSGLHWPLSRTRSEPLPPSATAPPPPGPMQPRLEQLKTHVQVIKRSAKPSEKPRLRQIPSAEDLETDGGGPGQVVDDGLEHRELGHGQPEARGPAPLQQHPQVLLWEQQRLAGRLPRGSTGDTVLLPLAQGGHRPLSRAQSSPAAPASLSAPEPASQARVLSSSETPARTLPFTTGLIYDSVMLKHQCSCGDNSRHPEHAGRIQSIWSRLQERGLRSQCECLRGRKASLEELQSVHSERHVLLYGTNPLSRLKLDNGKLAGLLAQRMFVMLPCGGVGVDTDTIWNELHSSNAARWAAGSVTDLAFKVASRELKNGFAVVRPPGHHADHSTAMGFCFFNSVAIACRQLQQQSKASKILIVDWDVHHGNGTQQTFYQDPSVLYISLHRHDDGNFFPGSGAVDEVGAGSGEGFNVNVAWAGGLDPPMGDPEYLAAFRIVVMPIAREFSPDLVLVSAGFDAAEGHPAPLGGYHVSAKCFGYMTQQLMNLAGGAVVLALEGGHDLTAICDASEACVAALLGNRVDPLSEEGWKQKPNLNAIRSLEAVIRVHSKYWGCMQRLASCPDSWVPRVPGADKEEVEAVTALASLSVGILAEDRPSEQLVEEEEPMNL

[2] = molecular target: T1, Amyloid-beta precursor protein; assay: Inhibition of amyloid beta (1 to 42) (unknown origin) self aggregation after 24 hrs by thioflavin-T fluorescence method
Outline: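 ThT aggregation assay. Compound at varying concentrations combined with 10 µM Aβ1-42 (1 mM DMSO stock), 10 µM ThT, 1 mM EDTA in 50 mM phosphate buffer (150 mM NaCl, pH 7.4). Incubated 24 h at 37 °C with shaking at 700 rpm; fluorescence ex 440/em 486 nm. 0.1% DMSO wells = 100% aggregation; compound wells without Aβ = background. IC50 from triplicates.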

Histone deacetylase 4 = Histone deacetylase 4 (Homo sapiens, UniProt P56524); assay: Inhibition of recombinant human N-terminal GST-tagged/C-terminal His-tagged HDAC4 (627 to 1084 residues) expressed in baculovirus expression system using Boc-Lys(TFA)-AMC as substrate preincubated for 5 mins followed by substrate addition and measured after 30 mins by fluorescence assay
Sequence of Histone deacetylase 4 (P56524 whole entry, the tested form may be a part): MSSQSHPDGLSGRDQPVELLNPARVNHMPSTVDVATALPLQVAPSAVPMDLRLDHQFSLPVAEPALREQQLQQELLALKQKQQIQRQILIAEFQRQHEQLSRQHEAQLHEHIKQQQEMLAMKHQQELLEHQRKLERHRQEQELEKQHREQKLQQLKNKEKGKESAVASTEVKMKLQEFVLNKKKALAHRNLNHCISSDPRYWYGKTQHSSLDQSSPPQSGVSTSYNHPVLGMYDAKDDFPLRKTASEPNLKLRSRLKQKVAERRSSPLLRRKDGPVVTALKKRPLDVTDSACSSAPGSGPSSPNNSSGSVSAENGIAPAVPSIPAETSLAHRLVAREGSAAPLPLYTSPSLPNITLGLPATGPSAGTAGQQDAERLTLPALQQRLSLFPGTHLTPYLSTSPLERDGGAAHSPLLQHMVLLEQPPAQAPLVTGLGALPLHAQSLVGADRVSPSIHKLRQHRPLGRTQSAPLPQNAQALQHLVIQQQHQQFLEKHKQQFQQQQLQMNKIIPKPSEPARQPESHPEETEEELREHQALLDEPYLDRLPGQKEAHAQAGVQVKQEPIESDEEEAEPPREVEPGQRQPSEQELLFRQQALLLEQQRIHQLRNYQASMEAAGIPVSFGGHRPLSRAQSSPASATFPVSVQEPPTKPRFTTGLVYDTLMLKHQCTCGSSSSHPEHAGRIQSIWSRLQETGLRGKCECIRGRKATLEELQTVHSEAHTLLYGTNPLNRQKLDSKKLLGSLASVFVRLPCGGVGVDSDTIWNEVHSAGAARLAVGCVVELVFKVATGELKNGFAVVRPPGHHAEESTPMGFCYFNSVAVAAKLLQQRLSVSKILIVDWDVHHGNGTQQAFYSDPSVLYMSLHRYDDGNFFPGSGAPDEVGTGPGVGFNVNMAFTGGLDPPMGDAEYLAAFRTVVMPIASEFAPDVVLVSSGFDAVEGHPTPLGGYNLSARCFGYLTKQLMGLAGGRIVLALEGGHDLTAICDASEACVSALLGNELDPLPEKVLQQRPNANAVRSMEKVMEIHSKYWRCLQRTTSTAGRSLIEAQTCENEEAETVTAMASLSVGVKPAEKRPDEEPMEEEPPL

Histone deacetylase 5 = Histone deacetylase 5 (Homo sapiens, UniProt Q9UQL6); assay: Inhibition of recombinant human C-terminal His-tagged HDAC5 (656 to 1122 residues) expressed in baculovirus infected Sf9 insect cells using fluorogenic HDAC 2A substrate preincubated for 5 mins followed by substrate addition and measured after 30 mins by fluorescence assay
Sequence of Histone deacetylase 5 (Q9UQL6 whole entry, the tested form may be a part): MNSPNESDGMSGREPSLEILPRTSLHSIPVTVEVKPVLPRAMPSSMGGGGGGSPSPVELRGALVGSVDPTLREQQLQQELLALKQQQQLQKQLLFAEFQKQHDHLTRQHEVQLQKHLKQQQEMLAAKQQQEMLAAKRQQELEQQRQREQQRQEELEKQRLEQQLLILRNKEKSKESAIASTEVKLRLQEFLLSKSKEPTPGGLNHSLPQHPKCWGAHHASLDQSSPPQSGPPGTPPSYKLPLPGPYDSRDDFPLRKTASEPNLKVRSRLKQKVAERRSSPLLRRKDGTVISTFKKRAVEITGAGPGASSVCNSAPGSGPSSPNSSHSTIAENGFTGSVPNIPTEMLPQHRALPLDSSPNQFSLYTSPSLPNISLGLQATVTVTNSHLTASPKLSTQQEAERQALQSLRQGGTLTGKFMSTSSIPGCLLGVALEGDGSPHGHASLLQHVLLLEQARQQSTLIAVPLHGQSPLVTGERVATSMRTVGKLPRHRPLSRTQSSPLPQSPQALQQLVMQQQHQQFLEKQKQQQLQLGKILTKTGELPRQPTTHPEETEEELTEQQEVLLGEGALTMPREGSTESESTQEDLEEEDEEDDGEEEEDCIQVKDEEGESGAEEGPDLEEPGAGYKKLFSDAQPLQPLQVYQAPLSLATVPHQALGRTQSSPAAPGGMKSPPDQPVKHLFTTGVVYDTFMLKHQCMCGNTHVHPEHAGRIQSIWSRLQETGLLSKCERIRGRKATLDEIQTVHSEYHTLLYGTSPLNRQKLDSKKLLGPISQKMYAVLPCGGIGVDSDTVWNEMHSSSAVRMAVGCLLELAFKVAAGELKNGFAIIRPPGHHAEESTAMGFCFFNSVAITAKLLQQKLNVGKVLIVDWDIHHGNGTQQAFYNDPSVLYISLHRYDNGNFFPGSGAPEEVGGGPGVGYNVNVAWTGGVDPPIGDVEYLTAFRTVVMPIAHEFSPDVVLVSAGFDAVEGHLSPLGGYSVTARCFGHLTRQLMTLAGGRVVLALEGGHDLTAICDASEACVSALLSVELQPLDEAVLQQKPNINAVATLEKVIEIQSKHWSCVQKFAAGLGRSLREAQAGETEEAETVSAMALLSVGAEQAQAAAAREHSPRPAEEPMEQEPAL

Histone deacetylase 9 = Histone deacetylase 9 (Homo sapiens, UniProt Q9UKV0); assay: Inhibition of recombinant human C-terminal His-tagged HDAC9 (604 to 1066 residues) expressed in baculovirus infected Sf9 cells using fluorogenic HDAC 2A substrate preincubated for 5 mins followed by substrate addition and measured after 30 mins by fluorescence assay
Sequence of Histone deacetylase 9 (Q9UKV0 whole entry, the tested form may be a part): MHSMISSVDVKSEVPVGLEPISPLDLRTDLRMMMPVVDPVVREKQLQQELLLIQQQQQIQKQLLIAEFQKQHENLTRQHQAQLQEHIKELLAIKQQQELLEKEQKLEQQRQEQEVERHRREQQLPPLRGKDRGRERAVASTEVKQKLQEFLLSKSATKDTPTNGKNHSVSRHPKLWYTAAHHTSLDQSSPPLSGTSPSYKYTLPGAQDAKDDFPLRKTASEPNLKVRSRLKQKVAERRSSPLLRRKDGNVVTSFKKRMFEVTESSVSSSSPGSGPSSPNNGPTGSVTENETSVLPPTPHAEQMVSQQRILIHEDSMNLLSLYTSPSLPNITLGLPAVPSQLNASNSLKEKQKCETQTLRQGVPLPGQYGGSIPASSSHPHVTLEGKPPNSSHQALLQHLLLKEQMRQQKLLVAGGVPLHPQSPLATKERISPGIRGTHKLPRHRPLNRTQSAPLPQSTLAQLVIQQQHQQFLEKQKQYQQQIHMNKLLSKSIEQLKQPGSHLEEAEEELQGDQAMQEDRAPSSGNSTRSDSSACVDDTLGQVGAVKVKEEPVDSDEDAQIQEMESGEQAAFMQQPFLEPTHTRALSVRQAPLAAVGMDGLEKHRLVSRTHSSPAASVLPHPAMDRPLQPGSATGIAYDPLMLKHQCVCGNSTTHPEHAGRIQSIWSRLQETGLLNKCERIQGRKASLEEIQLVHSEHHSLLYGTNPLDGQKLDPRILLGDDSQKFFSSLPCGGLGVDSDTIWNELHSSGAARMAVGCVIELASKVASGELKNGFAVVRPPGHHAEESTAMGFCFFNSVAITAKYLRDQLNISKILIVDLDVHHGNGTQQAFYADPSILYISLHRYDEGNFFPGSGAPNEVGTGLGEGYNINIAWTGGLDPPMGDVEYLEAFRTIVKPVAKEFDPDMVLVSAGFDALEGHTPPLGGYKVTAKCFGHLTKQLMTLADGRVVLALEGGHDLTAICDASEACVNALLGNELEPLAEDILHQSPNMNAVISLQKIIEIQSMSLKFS

Acetylcholinesterase = Acetylcholinesterase (Homo sapiens, UniProt P22303); assay: Inhibition of recombinant human C-terminal 6His-tagged AChE (Glu32 to Leu614 residues) expressed in CHO cells using acetylthiocholine iodide as substrate preincubated for 5 mins measured after 15 mins by DTNB reagent based assay
Sequence of Acetylcholinesterase (P22303 whole entry): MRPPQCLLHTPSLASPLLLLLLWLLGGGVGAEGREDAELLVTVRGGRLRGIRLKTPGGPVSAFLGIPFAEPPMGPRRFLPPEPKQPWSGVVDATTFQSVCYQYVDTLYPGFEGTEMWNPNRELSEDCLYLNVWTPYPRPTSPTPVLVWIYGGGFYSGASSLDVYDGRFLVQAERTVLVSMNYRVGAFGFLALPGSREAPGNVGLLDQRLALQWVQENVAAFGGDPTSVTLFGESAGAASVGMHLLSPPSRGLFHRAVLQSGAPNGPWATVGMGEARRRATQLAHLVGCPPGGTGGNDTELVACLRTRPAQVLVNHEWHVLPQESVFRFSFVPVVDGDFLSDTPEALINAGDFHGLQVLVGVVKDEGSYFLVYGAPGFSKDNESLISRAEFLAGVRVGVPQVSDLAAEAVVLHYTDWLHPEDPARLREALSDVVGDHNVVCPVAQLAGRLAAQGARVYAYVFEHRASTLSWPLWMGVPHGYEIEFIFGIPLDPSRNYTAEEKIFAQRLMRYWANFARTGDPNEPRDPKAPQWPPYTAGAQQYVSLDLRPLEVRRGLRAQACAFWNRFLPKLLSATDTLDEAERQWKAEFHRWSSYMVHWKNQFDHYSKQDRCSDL
Outline: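 Enzyme, compounds, acetylthiocholine iodide and DTNB diluted in 100 mM phosphate buffer pH 7.4. AChE was preincubated with the compound at varying concentrations for 5 min at 37 °C. The reaction was started with 1 mM ATCI solution and run 15 min at 37 °C. 2 mM DTNB solution was then added for 5 min. Absorbance read at 412 nm. IC50 set 0.1% DMSO wells as 100% and no-enzyme wells as 0%. Run in triplicate.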

[3] = molecular target: Class 1 histone deacetylase (Homo sapiens, UniProt Q13547+O15379+Q92769+Q9BY41); assay: Inhibition of class 1 HDAC in human HeLa cell nuclear extract using Boc-Lys(Ac)-AMC as substrate preincubated for 5 mins followed by substrate addition and measured after 30 mins by fluorescence assay; format: cell-based
[4] = molecular target: T3, Protein deacetylase HDAC6 (Homo sapiens, UniProt Q9UBN7); assay: Inhibition of recombinant human full-length N-terminal GST-tagged HDAC6 expressed in baculovirus infected Sf9 insect cells using Boc-Lys(Ac)-AMC as substrate preincubated for 5 mins followed by substrate addition and measured after 30 mins by fluorescence assay
T3 sequence (Q9UBN7 whole entry): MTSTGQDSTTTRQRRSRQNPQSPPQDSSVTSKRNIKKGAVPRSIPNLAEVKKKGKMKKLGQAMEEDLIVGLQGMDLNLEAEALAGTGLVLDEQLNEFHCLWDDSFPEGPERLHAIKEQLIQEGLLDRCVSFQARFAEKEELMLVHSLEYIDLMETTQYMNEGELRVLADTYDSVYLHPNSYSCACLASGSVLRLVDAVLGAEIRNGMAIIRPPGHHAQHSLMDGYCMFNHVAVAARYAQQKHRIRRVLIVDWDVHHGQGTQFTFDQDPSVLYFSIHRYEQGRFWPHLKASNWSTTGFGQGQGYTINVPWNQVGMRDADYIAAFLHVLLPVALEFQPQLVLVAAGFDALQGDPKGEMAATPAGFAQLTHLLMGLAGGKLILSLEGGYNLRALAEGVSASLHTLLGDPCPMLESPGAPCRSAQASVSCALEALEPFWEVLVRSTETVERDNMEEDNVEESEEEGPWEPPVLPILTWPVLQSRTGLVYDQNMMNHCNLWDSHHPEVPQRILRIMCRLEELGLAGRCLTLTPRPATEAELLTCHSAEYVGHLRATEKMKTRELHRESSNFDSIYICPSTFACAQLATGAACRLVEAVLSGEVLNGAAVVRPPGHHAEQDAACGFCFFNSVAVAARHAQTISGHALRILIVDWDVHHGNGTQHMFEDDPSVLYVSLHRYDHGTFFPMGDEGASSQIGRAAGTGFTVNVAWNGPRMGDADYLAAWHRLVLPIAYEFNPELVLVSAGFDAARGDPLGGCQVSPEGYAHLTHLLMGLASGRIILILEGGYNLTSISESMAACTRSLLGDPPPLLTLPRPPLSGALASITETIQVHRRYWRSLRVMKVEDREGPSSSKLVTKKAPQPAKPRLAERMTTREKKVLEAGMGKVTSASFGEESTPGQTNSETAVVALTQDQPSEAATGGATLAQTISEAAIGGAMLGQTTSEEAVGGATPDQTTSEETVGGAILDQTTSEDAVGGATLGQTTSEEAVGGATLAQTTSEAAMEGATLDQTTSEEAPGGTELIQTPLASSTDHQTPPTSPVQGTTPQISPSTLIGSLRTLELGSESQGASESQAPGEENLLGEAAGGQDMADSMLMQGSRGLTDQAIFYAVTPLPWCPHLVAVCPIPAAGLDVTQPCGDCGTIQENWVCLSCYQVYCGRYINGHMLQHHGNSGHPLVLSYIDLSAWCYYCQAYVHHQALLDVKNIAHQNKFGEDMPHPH

[5] = Half life in human liver microsomes at 1 uM preincubated for 3 mins followed by NADPH addition and measured up to 60 mins by LC-MS/MS analysis; format: ADME, Microsome; settings: time <=63 min
Outline: (§1)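 Mixed-gender human liver microsomes with test article at 1 µM final. Testosterone (5 µM) run separately as control. Mixture without cofactor equilibrated 3 min at 37 °C in a shaking water bath, then started with cofactor. Aliquots taken at 0, 10, 20, 30 and 60 min. CLint = k/P, where k is the elimination rate constant and P is the incubation protein concentration.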

[6] = Elimination rate constant in human liver microsomes at 1 uM preincubated for 3 mins followed by NADPH addition and measured up to 60 mins by LC-MS/MS analysis; format: ADME, Microsome; settings: time <=63 min; outline: as §1
[7] = Intrinsic clearance in human liver microsomes at 1 uM preincubated for 3 mins followed by NADPH addition and measured up to 60 mins by LC-MS/MS analysis; format: ADME, Microsome; settings: 1 h, time <=63 min; outline: as §1

T1 sequence (P05067 whole entry): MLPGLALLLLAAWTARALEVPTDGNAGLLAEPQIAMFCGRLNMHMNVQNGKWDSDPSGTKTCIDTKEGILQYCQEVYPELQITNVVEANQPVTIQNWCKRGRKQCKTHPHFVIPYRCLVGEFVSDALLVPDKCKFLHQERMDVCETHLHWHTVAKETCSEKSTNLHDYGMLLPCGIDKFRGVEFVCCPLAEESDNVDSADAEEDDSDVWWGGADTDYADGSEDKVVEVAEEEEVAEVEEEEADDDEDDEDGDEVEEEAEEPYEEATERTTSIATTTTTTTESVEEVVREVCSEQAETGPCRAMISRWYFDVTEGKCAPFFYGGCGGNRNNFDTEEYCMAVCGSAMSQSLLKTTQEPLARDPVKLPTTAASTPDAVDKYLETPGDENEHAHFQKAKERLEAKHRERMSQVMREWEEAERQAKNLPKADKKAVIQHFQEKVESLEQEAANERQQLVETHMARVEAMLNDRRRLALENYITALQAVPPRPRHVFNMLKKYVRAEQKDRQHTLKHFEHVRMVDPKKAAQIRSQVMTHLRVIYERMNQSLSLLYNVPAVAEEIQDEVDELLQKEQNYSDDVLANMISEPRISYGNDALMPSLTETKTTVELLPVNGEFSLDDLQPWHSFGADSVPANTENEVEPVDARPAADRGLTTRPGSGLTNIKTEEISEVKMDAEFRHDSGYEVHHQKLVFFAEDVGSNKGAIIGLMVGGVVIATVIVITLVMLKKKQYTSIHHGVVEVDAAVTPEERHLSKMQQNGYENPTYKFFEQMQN

COc1cc2nc3ccccc3c(Nc3ccc(C(=O)NO)cc3)c2c(OC)c1OC
inhibition [1]: 42%
IC50 (Histone deacetylase 7): 4.57 µM
IC50 [2]: 13 µM
IC50 (Histone deacetylase 4): 15.7 µM
IC50 (Histone deacetylase 5): 4.23 µM
IC50 (Histone deacetylase 9): 4.95 µM
IC50 (Acetylcholinesterase): 0.64 µM
IC50 [3]: 0.81 µM
IC50 [4]: 0.16 µM

O=c1c(O)c(-c2ccc(O)cc2O)oc2cc(O)cc(O)c12 [MORIN]
IC50 [2]: 8.5 µM

COc1ccc2nc3cc(Cl)ccc3c(Nc3ccc(C(=O)NO)cc3)c2n1
inhibition [1]: 53%
IC50 [2]: 34.9 µM
IC50 (Histone deacetylase 4): > 40 µM
IC50 (Histone deacetylase 5): 15.2 µM
IC50 (Histone deacetylase 9): > 40 µM
IC50 (Acetylcholinesterase): 9.25 µM
IC50 [3]: 0.8 µM
IC50 [4]: 0.34 µM

O=C(CCCCCCC(=O)Nc1ccccc1)NO [VORINOSTAT]
inhibition [1]: 0%
IC50 [2]: > 20 µM

O=C(NO)c1ccc(Nc2ccnc3ccccc23)cc1
inhibition [1]: 0%
IC50 [2]: > 20 µM
IC50 (Histone deacetylase 4): > 40 µM
IC50 (Histone deacetylase 5): 3.37 µM
IC50 (Histone deacetylase 9): 13.2 µM
IC50 (Acetylcholinesterase): 0.83 µM
IC50 [3]: 0.6 µM
IC50 [4]: 0.039 µM

O=C(Cc1ccc(Nc2c3ccccc3nc3ccccc23)cc1)NO
IC50 (Histone deacetylase 7): 1.94 µM
IC50 (Histone deacetylase 4): 26.6 µM
IC50 (Histone deacetylase 5): 1.66 µM
IC50 (Histone deacetylase 9): 6.42 µM
IC50 [3]: 2.07 µM
IC50 [4]: 0.074 µM

O=C(NO)c1ccc(Nc2c3c(nc4ccccc24)CCCC3)cc1
inhibition [1]: 0%
IC50 (Histone deacetylase 7): > 40 µM
IC50 [2]: > 20 µM
IC50 (Histone deacetylase 4): > 40 µM
IC50 (Histone deacetylase 5): 17.5 µM
IC50 (Histone deacetylase 9): > 40 µM
IC50 (Acetylcholinesterase): 1.97 µM
IC50 [3]: > 40 µM
IC50 [4]: 3.55 µM

c1ccc2nc3ccccc3cc2c1 [ACRIDINE]
IC50 (Acetylcholinesterase): 6.84 µM

O=C(NO)c1ccc(Nc2c3ccccc3nc3ccc(F)cc23)cc1
inhibition [1]: 38%
IC50 [2]: > 20 µM
IC50 (Histone deacetylase 4): 3.04 µM
IC50 (Histone deacetylase 5): 0.69 µM
IC50 (Histone deacetylase 9): 0.52 µM
IC50 (Acetylcholinesterase): 0.6 µM
IC50 [3]: 0.25 µM
IC50 [4]: 0.029 µM

O=C(NO)c1ccc(Nc2c3ccccc3nc3ccc(OC(F)(F)F)cc23)cc1
inhibition [1]: 53%
IC50 [2]: 3.5 µM
IC50 (Histone deacetylase 4): 14.7 µM
IC50 (Histone deacetylase 5): 15.8 µM
IC50 (Histone deacetylase 9): 31.1 µM
IC50 (Acetylcholinesterase): 3.65 µM
IC50 [3]: 0.67 µM
IC50 [4]: 0.029 µM

O=C(NO)c1ccc(Nc2c3ccccc3nc3ccc(OCc4ccccc4)cc23)cc1
inhibition [1]: 57%
IC50 (Histone deacetylase 7): 3.1 µM
IC50 [2]: 3 µM
IC50 (Histone deacetylase 4): 1.21 µM
IC50 (Histone deacetylase 5): 0.43 µM
IC50 (Histone deacetylase 9): 1.25 µM
IC50 (Acetylcholinesterase): 2.64 µM
IC50 [3]: 3.5 µM
IC50 [4]: 0.22 µM

O=C(NO)c1cccc(Nc2c3ccccc3nc3ccccc23)c1
IC50 (Histone deacetylase 4): 29.4 µM
IC50 (Histone deacetylase 5): 20.8 µM
IC50 (Histone deacetylase 9): 12.2 µM
IC50 [3]: > 40 µM
IC50 [4]: 4.69 µM

C[C@]12CC[C@H]3[C@@H](CCC4=CC(=O)CC[C@@]43C)[C@@H]1CC[C@@H]2O [TESTOSTERONE]
half-life at 1 µM [5]: 25.7 min
k el at 1 h, 1 µM [6]: 0.00045 s⁻¹
CLint [7]: 54 µL/min/mg

O=C(CCc1ccc(Nc2c3ccccc3nc3ccccc23)cc1)NO
IC50 (Histone deacetylase 4): 7.06 µM
IC50 (Histone deacetylase 5): 2.58 µM
IC50 (Histone deacetylase 9): 29 µM
IC50 [3]: 0.1 µM
IC50 [4]: 0.14 µM
